Reference: ChEMBL document CHEMBL4831480, “Identification of First-in-Class Inhibitors of Kallikrein-Related Peptidase 6 That Promote Oligodendrocyte Differentiation” (J Med Chem, 2021)
Calls of active or inactive are those of the source. The rule behind the calls is not given here.

Columns and labels:
Kallikrein-6 [1] = target: T1, Kallikrein-6 (Homo sapiens, UniProt Q92876); assay: Inhibition of KLK6 (unknown origin) assessed as release of AMC fluorescent product using Boc-QAR-AMC as substrate incubated for 30 mins by microplate reader; conditions: read-out: IC50
Kallikrein-6 [2] = target: T1, Kallikrein-6; assay: Competitive inhibition of KLK6 (unknown origin) using Boc-QAR-AMC as substrate incubated for 30 mins by Dixon plot analysis
Plasminogen [3] = target: T2, Plasminogen (Homo sapiens, UniProt P00747); assay: Inhibition of plasmin (unknown origin) assessed as release of AMC fluorescent product using Boc-QAR-AMC as substrate incubated for 30 mins by microplate reader
[4] = target: T3, Kallikrein-14 (Homo sapiens) (UniProt Q9P0G3); assay: Inhibition of KLK14 (unknown origin) assessed as inhibition of release of AMC fluorescent product using H-VPR-AMC as substrate at 10 uM incubated for 30 mins by microplate reader relative to control
T3 sequence (whole entry): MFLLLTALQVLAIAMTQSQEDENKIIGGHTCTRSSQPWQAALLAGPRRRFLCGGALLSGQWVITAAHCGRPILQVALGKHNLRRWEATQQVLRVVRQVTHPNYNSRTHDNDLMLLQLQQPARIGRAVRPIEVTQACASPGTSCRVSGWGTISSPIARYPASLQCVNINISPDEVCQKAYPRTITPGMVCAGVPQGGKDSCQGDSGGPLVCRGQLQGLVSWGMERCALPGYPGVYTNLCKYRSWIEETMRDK

[5] = target: Tissue-type plasminogen activator (Homo sapiens) (UniProt P00750); assay: Inhibition of tPA (unknown origin) assessed as inhibition of release of AMC fluorescent product using Z-GGR-AMC as substrate at 10 uM incubated for 30 mins by microplate reader relative to control
In short: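 Each inhibitor at 10 μM was preincubated 15 min at 37 °C with the protease at an optimized concentration in its own buffer. Reaction started with AMC substrate: Ac-VDVAD-AMC 25 μM (caspase-2), Ac-DEVD-AMC 10 μM (caspase-3), Ac-VEID-AMC 100 μM (caspase-6), Z-LR-AMC 50 μM (cathepsin L), Z-GGR-AMC 100 μM (tPA). Read for 30 min at 37 °C; % inhibition from initial rates versus DMSO; 3 independent experiments.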

Trypsin-3 (Homo sapiens) = target: T4, Trypsin-3 (Homo sapiens) (UniProt P35030); assay: Inhibition of Trypsin 3 (unknown origin) assessed as inhibition of release of AMC fluorescent product using […] as substrate at 10 uM incubated for 30 mins by microplate reader relative to control
T4 sequence (whole entry): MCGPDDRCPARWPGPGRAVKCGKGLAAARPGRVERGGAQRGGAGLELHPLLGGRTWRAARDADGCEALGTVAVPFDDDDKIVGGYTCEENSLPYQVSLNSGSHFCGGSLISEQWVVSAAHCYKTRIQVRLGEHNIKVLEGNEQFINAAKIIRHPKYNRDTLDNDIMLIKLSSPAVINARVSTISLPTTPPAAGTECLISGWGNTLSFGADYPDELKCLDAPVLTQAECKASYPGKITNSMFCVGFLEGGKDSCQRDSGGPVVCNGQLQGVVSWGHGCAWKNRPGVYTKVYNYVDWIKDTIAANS

Plasminogen [6] = target: T2, Plasminogen; assay: Competitive inhibition of plasmin (unknown origin) using Boc-QAR-AMC as substrate incubated for 30 mins by Dixon plot analysis
Cortical neurone = assay: Cytotoxicity against Swiss mouse cortical cells assessed as cell viability at 10 uM incubated for 24 hrs by XTT assay; type: cell-based
[7] = target: T5, Kallikrein-11 (Homo sapiens) (UniProt Q9UBX7); assay: Inhibition of KLK11 (unknown origin) assessed as inhibition of release of AMC fluorescent product using Boc-QAR-AMC as substrate at 10 uM incubated for 30 mins by microplate reader relative to control
T5 sequence (whole entry): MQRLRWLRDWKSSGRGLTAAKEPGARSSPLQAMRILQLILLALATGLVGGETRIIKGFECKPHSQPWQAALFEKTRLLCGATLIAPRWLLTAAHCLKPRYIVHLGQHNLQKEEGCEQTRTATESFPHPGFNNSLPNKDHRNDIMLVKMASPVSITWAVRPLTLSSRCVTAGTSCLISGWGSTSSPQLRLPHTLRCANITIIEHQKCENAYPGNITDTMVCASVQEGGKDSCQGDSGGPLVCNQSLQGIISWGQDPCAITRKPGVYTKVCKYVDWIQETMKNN

Prothrombin/thrombin = assay: Inhibition of Thrombin (unknown origin) assessed as inhibition of release of AMC fluorescent product using […] as substrate at 10 uM incubated for 30 mins by microplate reader relative to control; conditions: Homo sapiens
[8] = target: Kallikrein-7 (Homo sapiens) (UniProt P49862); assay: Inhibition of KLK7 (unknown origin) assessed as inhibition of release of AMC fluorescent product using MeO-Suc-RPY-AMC as substrate at 10 uM incubated for 30 mins by microplate reader relative to control
[9] = Cytotoxicity against Swiss mouse cortical cells assessed as cell viability at 50 uM incubated for 24 hrs by XTT assay; type: cell-based, Cortical neurone; conditions: mouse cortical cells (cortical neurones), read-out: Activity
Kallikrein-1 = Kallikrein-1 (Homo sapiens, UniProt P06870); assay: Competitive inhibition of KLK1 (unknown origin) assessed as release of AMC fluorescent product using H-PFR-AMC as substrate incubated for 30 mins by microplate reader
[10] = Toxicity in human blood assessed as effect on activated partial thromboplastin time; type: tissue-based
[11] = Toxicity in human blood assessed as effect on prothrombin ratio; type: tissue-based
[12] = Permeability in human Caco-2 cells assessed as compound recovery; type: ADME, cell-based; conditions: read-out: Activity
[13] = Metabolic stability in human liver microsomes assessed as half life; type: ADME, Microsome
[14] = target: Voltage-gated inwardly rectifying potassium channel KCNH2 (Homo sapiens, UniProt Q12809); assay: Inhibition of human ERG
Microglia [15] = assay: Anti-inflammatory activity in new born Wistar rat brain microglia assessed as reduction in LPS-induced TNFalpha expression measured after 24 hrs by ELISA
Microglia [16] = assay: Anti-inflammatory activity in new born Wistar rat brain microglia assessed as reduction in LPS-induced IL-1beta expression measured after 24 hrs by ELISA
CG-4 [17] = assay: Induction of oligodendrocyte differentiation in Sprague-Dawley rat CG-4 cells assessed as matured oligodendrocyte by measuring increase in mCherry positive cells at 2 uM measured after 4 days by fluorescence imaging analysis; type: functional, cell-based; conditions: time 4.0 day
[18] = Cytotoxicity against Sprague-Dawley rat CG-4 cells assessed as cell death at 30 uM measured after 4 days by fluorescence imaging analysis; type: cell-based; conditions: cg-4, 96 h, time 4 day
CG-4 [19] = assay: Induction of oligodendrocyte differentiation in Sprague-Dawley rat CG-4 cells assessed as matured oligodendrocyte by measuring increase in mCherry positive cells at 6 to 8 uM measured after 4 days by fluorescence imaging analysis; type: functional, cell-based; conditions: dose 6-8 µM, time 4.0 day

Sequence of Kallikrein-7 (Homo sapiens) (P49862 30-253 limits assumed): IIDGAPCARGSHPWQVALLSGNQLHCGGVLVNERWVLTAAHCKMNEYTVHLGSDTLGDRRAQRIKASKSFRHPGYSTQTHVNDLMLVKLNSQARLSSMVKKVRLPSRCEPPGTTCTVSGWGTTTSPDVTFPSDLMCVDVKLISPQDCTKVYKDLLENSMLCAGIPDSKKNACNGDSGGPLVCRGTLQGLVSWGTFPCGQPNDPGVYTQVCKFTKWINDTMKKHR
Sequence of Tissue-type plasminogen activator (Homo sapiens) (P00750 36-562 limits assumed): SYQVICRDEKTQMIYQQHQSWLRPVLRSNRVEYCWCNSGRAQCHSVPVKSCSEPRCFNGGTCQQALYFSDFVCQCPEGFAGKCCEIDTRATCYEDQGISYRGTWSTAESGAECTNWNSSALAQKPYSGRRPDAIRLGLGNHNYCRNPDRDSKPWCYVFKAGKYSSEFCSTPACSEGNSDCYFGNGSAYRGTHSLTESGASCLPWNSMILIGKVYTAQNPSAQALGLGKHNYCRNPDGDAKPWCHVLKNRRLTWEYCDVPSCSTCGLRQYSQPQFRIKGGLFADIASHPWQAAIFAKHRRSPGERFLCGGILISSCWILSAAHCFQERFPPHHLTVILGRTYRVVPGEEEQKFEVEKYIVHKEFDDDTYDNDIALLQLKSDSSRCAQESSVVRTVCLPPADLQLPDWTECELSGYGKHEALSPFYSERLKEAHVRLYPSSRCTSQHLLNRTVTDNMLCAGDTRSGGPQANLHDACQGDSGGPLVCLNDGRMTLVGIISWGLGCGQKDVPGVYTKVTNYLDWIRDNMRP
T2 sequence (P00747 97-580 limits assumed): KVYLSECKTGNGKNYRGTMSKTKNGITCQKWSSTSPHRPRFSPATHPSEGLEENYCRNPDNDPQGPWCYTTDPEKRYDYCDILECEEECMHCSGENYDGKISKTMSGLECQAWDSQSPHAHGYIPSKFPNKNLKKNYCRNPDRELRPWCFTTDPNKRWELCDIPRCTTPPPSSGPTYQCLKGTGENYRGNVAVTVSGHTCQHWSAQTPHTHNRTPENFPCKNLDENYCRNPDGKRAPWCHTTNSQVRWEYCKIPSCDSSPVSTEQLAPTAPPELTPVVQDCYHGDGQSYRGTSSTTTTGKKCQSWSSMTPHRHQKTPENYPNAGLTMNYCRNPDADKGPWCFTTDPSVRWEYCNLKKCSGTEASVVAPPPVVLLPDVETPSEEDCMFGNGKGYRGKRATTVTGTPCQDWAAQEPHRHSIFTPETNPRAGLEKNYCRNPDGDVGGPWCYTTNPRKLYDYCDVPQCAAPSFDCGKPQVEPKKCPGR
T2 sequence (P00747 581-810 limits assumed): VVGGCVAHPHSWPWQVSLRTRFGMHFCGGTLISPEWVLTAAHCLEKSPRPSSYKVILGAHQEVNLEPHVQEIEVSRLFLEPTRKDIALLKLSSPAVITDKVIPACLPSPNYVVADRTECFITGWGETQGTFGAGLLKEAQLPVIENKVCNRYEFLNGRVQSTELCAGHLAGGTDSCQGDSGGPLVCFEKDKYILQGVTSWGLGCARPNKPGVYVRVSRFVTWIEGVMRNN
Sequence of Voltage-gated inwardly rectifying potassium channel KCNH2 (Q12809 whole entry): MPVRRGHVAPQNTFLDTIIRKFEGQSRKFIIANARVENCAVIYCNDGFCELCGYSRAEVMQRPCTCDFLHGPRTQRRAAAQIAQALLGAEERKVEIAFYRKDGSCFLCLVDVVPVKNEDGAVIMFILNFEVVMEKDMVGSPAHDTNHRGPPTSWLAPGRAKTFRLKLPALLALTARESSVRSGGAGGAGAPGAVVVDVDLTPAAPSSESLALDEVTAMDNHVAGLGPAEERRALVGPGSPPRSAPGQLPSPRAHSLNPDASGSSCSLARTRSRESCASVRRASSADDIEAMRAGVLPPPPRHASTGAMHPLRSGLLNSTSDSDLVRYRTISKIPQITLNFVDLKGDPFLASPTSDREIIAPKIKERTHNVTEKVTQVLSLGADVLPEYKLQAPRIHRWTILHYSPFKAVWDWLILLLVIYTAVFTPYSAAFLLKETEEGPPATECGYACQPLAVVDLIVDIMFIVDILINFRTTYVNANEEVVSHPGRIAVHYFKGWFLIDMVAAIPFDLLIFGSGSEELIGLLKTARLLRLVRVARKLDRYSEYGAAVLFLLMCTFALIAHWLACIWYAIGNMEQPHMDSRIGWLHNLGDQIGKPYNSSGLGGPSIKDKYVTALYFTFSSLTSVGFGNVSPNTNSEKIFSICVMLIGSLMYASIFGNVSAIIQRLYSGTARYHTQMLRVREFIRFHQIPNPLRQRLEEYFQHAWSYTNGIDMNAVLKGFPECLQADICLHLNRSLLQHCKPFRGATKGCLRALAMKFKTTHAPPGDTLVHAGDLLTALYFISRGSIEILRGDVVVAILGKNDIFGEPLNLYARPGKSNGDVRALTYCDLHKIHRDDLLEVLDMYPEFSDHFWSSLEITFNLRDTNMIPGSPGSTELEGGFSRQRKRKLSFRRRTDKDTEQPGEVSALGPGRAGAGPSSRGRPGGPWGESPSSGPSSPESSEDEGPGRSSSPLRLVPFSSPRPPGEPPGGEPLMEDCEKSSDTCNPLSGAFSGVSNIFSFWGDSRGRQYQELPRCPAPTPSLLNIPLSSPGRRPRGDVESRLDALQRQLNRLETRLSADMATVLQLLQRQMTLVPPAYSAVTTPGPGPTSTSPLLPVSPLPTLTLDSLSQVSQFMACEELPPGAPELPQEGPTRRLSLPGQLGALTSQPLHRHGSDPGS
Sequence of Kallikrein-1 (P06870 whole entry): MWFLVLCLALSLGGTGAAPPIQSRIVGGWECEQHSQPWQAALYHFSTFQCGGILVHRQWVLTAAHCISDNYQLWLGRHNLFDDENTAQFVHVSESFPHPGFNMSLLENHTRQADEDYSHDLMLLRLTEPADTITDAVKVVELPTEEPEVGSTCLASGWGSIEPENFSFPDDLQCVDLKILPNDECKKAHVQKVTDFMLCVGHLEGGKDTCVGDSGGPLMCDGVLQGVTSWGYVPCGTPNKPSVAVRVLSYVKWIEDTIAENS

| Compound | IC50 (Kallikrein-6 [1]) [µM] | Ki (Kallikrein-6 [2]) [nM] | IC50 (Plasminogen [3]) [µM] | inhibition [4] [%] | inhibition [5] [%] | inhibition (Trypsin-3 (Homo sapiens)) [%] | inhibition [7] [%] | inhibition (Prothrombin/thrombin) [%] | inhibition [8] [%] | other results |
| --- | --- | --- | --- | --- | --- | --- | --- | --- | --- | --- |
| Cl.NCc1ccc(NC(=O)c2ccc3ccccc3c2O)cc1 | 6.9 | 2400 | 10.2 | 11 | 18 | 30 | 80 | 5 | 0 | Ki (Plasminogen [6]): 1500 nM; Activity (Cortical neurone): Toxic |
| CC(C)c1ccc(C(=O)Nc2ccc(CN)cc2)c(O)c1 | 3.63 | 1500 | 4.8 | 12 | 6 | 73 | 75 | 32 | 7 | – |
| Cl.NCc1ccc(NC(=O)c2cc3ccccc3cc2O)cc1 | – | – | 7.4 | 5 | 6 | 36 | 45 | – | 6 | viability at 24 h, 50 µM [9]: 65%; Ki (Plasminogen [6]): 1300 nM; Ki (Kallikrein-1): 2400 nM; Activity [10]: Non-Toxic; Activity [11]: Non-Toxic; recovery [12]: > 90%; half-life [13]: > 120 min; Activity [14]: Not Active; Activity (Microglia [15]): Active; Activity (Microglia [16]): Active |
| COc1ccc2c(O)c(C(=O)Nc3ccc(CN)cc3)ccc2c1 | – | – | 3.3 | 16 | 10 | 32 | 0 | – | 10 | – |
| CC(C)(C)c1ccc(O)c(C(=O)Nc2ccc(CN)cc2)c1.Cl | – | 4300 | 21.3 | 1.5 | 11 | 15 | 56 | 2 | 9 | Activity (CG-4 [17]): Active; Activity [18]: Toxic |
| Cc1ccc2ccc(C(=O)Nc3ccc(CN)cc3)c(O)c2c1 | – | – | 6.7 | 4 | 9 | 21 | 88 | 6 | 11 | – |
| Cc1ccc(C(=O)Nc2ccc(CN)cc2)c(O)c1.Cl | 2.37 | 2000 | 9.2 | 3 | 0 | 20 | 39 | 0 | 12 | viability at 24 h, 50 µM [9]: 65%; Activity (CG-4 [19]): Active; Activity [10]: Non-Toxic; Activity [11]: Non-Toxic; recovery [12]: > 90%; half-life [13]: > 120 min; Activity [14]: Not Active; Activity (Microglia [15]): inactive; Activity (Microglia [16]): inactive |
